Results from ChEMBL document CHEMBL1137375, “Design, synthesis, and biological evaluation of new 1,8-naphthyridin-4(1H)-on-3-carboxamide and quinolin-4(1H)-on-3-carboxamide derivatives as CB2 selective agonists” (J Med Chem, 2006).
pEC50, pKi: −log10 of the molar value. Calls of active or inactive are those of the source. No cut-off for these calls is given here.

Experiments:
Cannabinoid receptor 1 [1] = target: T1, Cannabinoid receptor 1 (Mus musculus, UniProt P47746); experiment: Displacement of [3H]CP-55940 from CB1 receptor in DBA/J2 mouse brain; assay type: tissue-based
Cannabinoid receptor 2 = Cannabinoid receptor 2 (Mus musculus, UniProt P47936); experiment: Displacement of [3H]CP-55940 from CB2 receptor in DBA/J2 mouse spleen
Procedure, shortened: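 Membranes (40-60 µg protein) from mouse brain minus cerebellum (CB1) or spleen (CB2), incubated 1 h at 30 °C with 0.5 nM [3H]CP-55,940 in TME buffer (pH 7.4) with 5 mg/mL BSA. GF/C filtration, scintillation counting. IC50 by nonlinear fit, converted to Ki by Cheng-Prusoff; at least three membrane preparations.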

[2] = target: Cannabinoid receptor (Mus musculus) (UniProt P47746+P47936); experiment: Selectivity for DBA/J2 mouse CB2 receptor over CB1 receptor; assay type: protein assay
[3] = target: Cannabinoid receptor 1 (Mus musculus) (UniProt P47746); experiment: (§1) Activity at CB1 receptor assessed as stimulation of [35S]GTP-gamma-S binding in DBA/J2 mouse brain; assay type: functional; conditions: filed as agonist
Cannabinoid receptor 1 [4] = target: T1, Cannabinoid receptor 1; experiment: as §1; assay type: functional
[5] = target: Cannabinoid receptor 1 (Mus musculus) (UniProt P47746); experiment: Activity at CB1 receptor assessed as stimulation of [35S]GTP-gamma-S binding in DBA/J2 mouse brain relative to control; assay type: functional
Procedure, shortened: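 Mouse brain (minus cerebellum) P2 membranes, 5-10 µg protein, incubated 60 min at 30 °C in 50 mM Tris-HCl, 3 mM MgCl2, 0.2 mM EGTA, 100 mM NaCl, pH 7.4, 0.1% BSA, with 0.05 nM [35S]GTPγS, 30 µM GDP, compound 1-5000 nM. Filtration, scintillation counting. Nonspecific binding with 10 µM GTPγS. Stimulation as % above basal. EC50/Emax by nonlinear regression; at least four experiments in duplicate.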

[6] = target: Cannabinoid receptor 2 (Homo sapiens) (UniProt P34972); experiment: Activity at CB2 receptor assessed as reduction in CD203c expression in activated human basophil; assay type: functional
Procedure, shortened: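 Human basophil-rich leukocytes from donor blood buffy coats via Ficoll-Paque. Cells pretreated with compound 1 nM to 1 µM for 30 min at 37 °C, then stimulated with anti-IgE 1 µg/mL for 30 min at 37 °C. CD203c (PE) read by flow cytometry on IgE-FITC-gated basophils. Antagonist check: SR 144528 or AM251 100 nM preincubated 30 min. Six experiments in triplicate.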

Cannabinoid receptor (Mus musculus), sequence (P47746 whole entry, looked up): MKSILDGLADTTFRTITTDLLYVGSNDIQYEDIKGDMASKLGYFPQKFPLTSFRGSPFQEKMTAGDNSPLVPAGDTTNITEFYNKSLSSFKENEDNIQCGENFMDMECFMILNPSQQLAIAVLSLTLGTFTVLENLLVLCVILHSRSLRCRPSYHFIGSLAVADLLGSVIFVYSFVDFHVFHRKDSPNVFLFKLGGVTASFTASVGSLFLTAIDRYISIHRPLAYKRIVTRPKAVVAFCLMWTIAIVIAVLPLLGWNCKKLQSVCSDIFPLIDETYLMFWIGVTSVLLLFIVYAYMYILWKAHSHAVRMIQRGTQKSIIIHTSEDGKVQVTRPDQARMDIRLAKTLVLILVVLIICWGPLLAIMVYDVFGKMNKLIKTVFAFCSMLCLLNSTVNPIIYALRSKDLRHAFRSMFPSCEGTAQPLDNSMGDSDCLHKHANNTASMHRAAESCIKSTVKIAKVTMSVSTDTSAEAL
Cannabinoid receptor (Mus musculus), sequence (P47936 whole entry, looked up): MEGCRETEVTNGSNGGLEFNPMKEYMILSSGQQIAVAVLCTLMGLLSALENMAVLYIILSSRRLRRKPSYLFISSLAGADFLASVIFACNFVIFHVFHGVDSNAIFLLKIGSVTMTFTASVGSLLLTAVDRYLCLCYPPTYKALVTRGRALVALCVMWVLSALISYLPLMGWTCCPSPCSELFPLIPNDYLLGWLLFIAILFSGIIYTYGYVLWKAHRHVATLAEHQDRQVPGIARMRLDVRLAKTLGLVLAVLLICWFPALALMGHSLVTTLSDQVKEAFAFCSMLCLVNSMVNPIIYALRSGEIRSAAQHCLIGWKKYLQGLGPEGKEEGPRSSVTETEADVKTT
T1 sequence (P47746 whole entry): as the sequence (P47746 whole entry, looked up) above
Cannabinoid receptor 1 (Mus musculus), sequence (P47746 whole entry): as the sequence (P47746 whole entry, looked up) above
Cannabinoid receptor 2, sequence (P47936 whole entry): as the sequence (P47936 whole entry, looked up) above
Cannabinoid receptor 2 (Homo sapiens), sequence (P34972 whole entry): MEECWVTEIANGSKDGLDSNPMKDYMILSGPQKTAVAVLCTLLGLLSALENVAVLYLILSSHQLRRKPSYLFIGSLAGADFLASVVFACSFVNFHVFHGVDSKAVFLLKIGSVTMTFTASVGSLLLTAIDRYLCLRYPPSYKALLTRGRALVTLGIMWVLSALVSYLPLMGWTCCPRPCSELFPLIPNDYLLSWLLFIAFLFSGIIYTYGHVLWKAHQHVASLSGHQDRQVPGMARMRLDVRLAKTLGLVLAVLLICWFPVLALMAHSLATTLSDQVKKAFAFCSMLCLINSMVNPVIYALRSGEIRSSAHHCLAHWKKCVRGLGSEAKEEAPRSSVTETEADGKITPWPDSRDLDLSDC

SMILES	pKi (Cannabinoid receptor 1 [1])	pKi (Cannabinoid receptor 2)	Ratio Ki [2]	Activity [3]	pEC50 (Cannabinoid receptor 1 [4])	Emax [5] [%]	Activity [6]
Cc1ccc2c(=O)c(C(=O)NC3CCC(C)CC3)cn(Cc3ccc(F)cc3)c2n1 (stereo not given)	8.06	8.85	6	Agonist	7.57	172	
CCCC(C)(C)c1ccc2c(c1)OC(C)(C)[C@@H]1CC=C(C)C[C@@H]21	6.34	7.19	7				
O=C(NC1CCCCC1)c1cn(Cc2ccccc2F)c2nc(Cl)ccc2c1=O		7.74					
Cc1ccc2c(=O)c(C(=O)NC3CCC(C)CC3)cn(Cc3ccccc3F)c2n1 (stereo not given)	7.43	8.08	4	Agonist	6.86	161	
Cc1ccc2c(=O)c(C(=O)NC3CCCCC3)cn(CCc3ccccc3)c2n1	< 6.00	7.79	> 62				
COc1ccc(Cn2cc(C(=O)NC3CCCCC3)c(=O)c3ccc(C)nc32)cc1	< 6.00	7.45	> 28				
O=C(NC1CCCCC1)c1cn(Cc2ccccc2)c2ccccc2c1=O	< 6.00	8.32	> 210				Active
O=C(NC1CCCCC1)c1cn(CCN2CCOCC2)c2ncccc2c1=O	< 6.00	7.17	> 15				
CCCCC/C=C\C/C=C\C/C=C\C/C=C\CCCC(=O)NCCCl	8.41	6.92	0.03				
O=C(NC1CCCCC1)c1cn(Cc2ccccc2)c2nc(Cl)ccc2c1=O	6.33	7.61	19				
Cc1ccc2c(=O)c(C(=O)NC3CCCCC3)cn(CCN3CCN(c4ccccc4)CC3)c2n1	< 6.00	< 6.00					
Cc1ccc2c(=O)c(C(=O)NC3CCCCCC3)cn(Cc3ccccc3F)c2n1	6.83	7.87	11				
O=C(NC1CCCCC1)c1cn(CCN2CCOCC2)c2cc(Cl)ccc2c1=O	< 6.00	8.48	> 303				
O=C(NC1CCCCC1)c1cn(Cc2ccc(F)cc2)c2nc(Cl)ccc2c1=O	6.31	7.67	23				
Cc1ccc2c(n1)N(Cc1ccccc1)CC(C(=O)NC1CCCCC1)C2O (stereo not given)	< 6.00	< 6.00					
Cc1ccc2c(=O)c(C(=O)NC3CCCCCC3)cn(Cc3ccccc3)c2n1	6.84	8.29	28				
Cc1c(C(=O)c2cccc3ccccc23)c2cccc3c2n1[C@H](CN1CCOCC1)CO3						187	
O=C(NC1CCCCC1)c1cn(Cc2ccc(F)cc2)c2ncccc2c1=O	6.42	7.89	29				
Cc1ccc2c(n1)N(CCN1CCOCC1)CC(C(=O)NC1CCC(C)CC1)C2O (stereo not given)	< 6.00	< 6.00					
Cc1ccc2c(n1)N(Cc1ccccc1F)CC(C(=O)NC1CCCCC1)C2O (stereo not given)	< 6.00	< 6.00					
Cc1ccc2c(=O)c(C(=O)NC3CCCCC3)cn(Cc3ccccc3)c2n1	6.90	8.00	13				
Cc1ccc2c(=O)c(C(=O)NC3CCCCCC3)cn(Cc3ccc(F)cc3)c2n1	8.37	9.00	4.3				
CC1CCC(NC(=O)c2cn(CCN3CCOCC3)c3nc(Cl)ccc3c2=O)CC1 (stereo not given)	< 6.00	7.39	> 25				
O=C(NC1CCCCC1)c1cn(Cc2ccccc2)c2ncccc2c1=O	< 6.00	7.31	> 21				
Cc1ccc2c(=O)c(C(=O)NC3CCCC3)cn(CCN3CCOCC3)c2n1	< 6.00	7.30	> 20				Active
